Test system: MS2 coat protein
Experiment: apparent Kd, MS2 coat protein; higher = weaker binding; RNA-MaP array
Procedure, shortened: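 The designed RNAs, transcribed from sequenced DNA templates on an Illumina sequencing chip, were incubated with fluorescently labeled MS2 coat protein at room temperature. Protein ranged from 1.5 nM to 3 μM, with 0.8–1.5 h incubation at the lowest and 10–20 min at the highest concentrations, in Tris-HCl pH 7.5 buffer with KCl, MgCl2, BSA, DTT, tRNA and Tween20, with or without input ligand. The median of per-cluster binding-curve fits gives the apparent Kd, and designs measured on fewer than 10 clusters were excluded.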

[1] = designed as: ON switch for flavin mononucleotide, no ligand
[2] = ligand present: flavin mononucleotide, designed as: ON switch for flavin mononucleotide
[3] = designed as: OFF switch for flavin mononucleotide, no ligand
[4] = ligand present: flavin mononucleotide, designed as: OFF switch for flavin mononucleotide
[5] = designed as: OFF switch for tryptophan, no ligand
[6] = ligand present: tryptophan, designed as: OFF switch for tryptophan

Row | Sequence | apparent Kd [3] | apparent Kd [4] | also measured
1 | UGAUUAUACUUUGAGGAUAUACUAGGACUCACAUGAGGAUCACCCAUGUGUGCGGCUAUACGAGCGUAGAAGGCAAAUACUCCGGC |  |  | apparent Kd [1]: 9.31 nM; apparent Kd [2]: 7.91 nM
2 | UCAUGCUGAGGAUAUACAUGAGGAUCACCCAUGUACAGAAUAAGGGAGUGCCAUCAAAGUAGAAGGCAGGACGU | 14.4 nM | 14.6 nM | 
3 | UCUAACCUAGGAUAUACAUGCCUUGCGUAGCACAUCCGUUUACAUGAGGAUCACCCAUGUAGAAGGAGGGACGG | 6.55 nM | 8.51 nM | 
4 | GUAUGAGAAGCAUAUACAUGAGGAUCACCCAUGUCCUCAGCGGAGGAUAUGUCUUUCAGGAGUAUACAGAAGGCCGCGGAAUUC | 346 nM | 260 nM | 
5 | GUGGGCGCUGAGAAGGACCGGAGACGCCGAUUGGUAGGAUAUCAGAAAGGUGCCGGUGAUUACAUGAGGAUCACCCAUGUAUGG | 22.8 nM | 20.2 nM | 
6 | CCUCACUUGAAGAAGGACAGCUUCGGUCACAUCGGAACAUGAGGAUCACCCAUGUGACGCGUGGUGUAGGAUAUUCGUAAGGCA | 57.6 nM | 147 nM | 
7 | AUAUAAACGCAGAAGGAUCGUUUCCUUUAAAUGAUAGGAUAUGCCAACCUUGACAUGAGGAUCACCCAUGUGUUACUCUGUUUU | 113 nM | 98.2 nM | 
8 | UAUGUACAUGAGGAUCACCCAUGUCAGGAUAUCUUCGAUUAGACCAUUAGCGCCGCGGAGAGAAGGGACGUAGA | 16 nM | 15.1 nM | 
9 | GCGCCUCCCAAGGAUAUAACGCGUCUCUAAGGAUUAGAAGGUGGGACAUGAGGAUCACCCAUGUGACUCCUUUA | 7.31 nM | 7.37 nM | 
10 | UAACGCCCCUUAGGAUAUCCACGUAACCCCUCCCCCGUAAGUAGAAACAUGAGGAUCACCCAUGUGGAGAAGGAAGUGACCCGC | 20.8 nM | 18.9 nM | 
11 | GGGCACAUGAGGAUCACCCAUGUCCAACGGCGAGGACCGGUACGGCCGCCACUCGGUAUAAGCUUCGAAAAGGAGGAUCCUGCAG |  |  | apparent Kd (designed as: ON switch for tryptophan, no ligand): 38.4 nM; apparent Kd (ligand present: tryptophan, designed as: ON switch for tryptophan): 30.9 nM
12 | UCCUCGUUUACAUGAGGAUCACCCAUGUGCUCGUCUAAACAUUAGGAUAUCGACCCUCUGCGCAUCGAGAAGGAAUACGGCGAG | 192 nM | 204 nM | 
13 | GCAUAAGAUCAGAAGGGUAAUUUGUAACAACAUACAGGAUAUGAGGAAACAUGAGGAUCACCCAUGUGAAGCGAAAACAGAAAU |  |  | apparent Kd [1]: 15.5 nM; apparent Kd [2]: 11.4 nM
14 | GGAUUCAGAGGAUAUACAUGAGGAUCACCCAUGUCAUUCAGCCAAGAUAUGUGUUUCAGUAGAAGGCUGAUCGG | 22.3 nM | 18 nM | 
15 | AGCUUAAUUAUAGGAUAUGAGAGGACAUGAGGAUCACCCAUGUAGAUGUUUGCCACAUAGCCAGUUCAGAAGGAUAGAGCACCA | 24.9 nM | 19.4 nM | 
16 | CGAGUUUGCAAAGGAUAUCGGUUUUGAACAGACCGAGAAGGUUGACUGUACAUGAGGAUCACCCAUGUGUGCUCGAUAUAAAGA |  |  | apparent Kd [1]: 7.72 nM; apparent Kd [2]: 7.04 nM
17 | GGAACAUGAGGAUCACCCAUGUAAUCACGACGAGGACCGGUACGGCCGCCACUCGUAUUCACGCAAGGUAGAGGAAUACGUAGGC |  |  | apparent Kd [5]: 12.6 nM; apparent Kd [6]: 13.8 nM
18 | AGGGUACAUGAGGAUCACCCAUGUUAGGAUAUGUCCGGUACGGCCGCCGUACCAGGCAACAGAAGGAACACAGC | 30.2 nM | 26.2 nM | 
19 | CUAUACGUAACAUGAGGAUCACCCAUGUUCAGGUGACCAGGAAGAAGGGCUAGCAGAGUAGUUCAGCAGGAUAUUCGAUUAGAC | 38.6 nM | 28.9 nM | 
20 | AAGUUACACAAGAAGGAGGGCGACUUUUUCACAUGAGGAUCACCCAUGUAUCCUCUUGGAGGAACCUAGGAUAUUGCUAAGCGU | 175 nM | 170 nM | 
21 | UAAGAGUCGGCAGGAUAUGUCCCUUGAGCGCAGACAGAAGGGCCACUAUCUUUCACAUGAGGAUCACCCAUGUCCUCCCUGGAG | 49 nM | 61.6 nM | 
22 | ACACAUCCACAUGAGGAUCACCCAUGUAAACCGAAAUAGCACUAGGAUAUGGGACAAACAAUUCACCAGAAGGAGUAAAAGAAA |  |  | apparent Kd [1]: 52.7 nM; apparent Kd [2]: 23.8 nM
23 | ACAGAAAAUAGAGGAUAUACAAGAACAUGAGGAUCACCCAUGUAAUAACAAUAUGAUCGGUUCAAGAAGAAGGCUAAACAAAAU | 14.2 nM | 12.8 nM | 
24 | AGAGCACAUGAGGAUCACCCAUGUUAGGAUAUAAGUCUGGAUCUACCUGAGCCCGAUCUUAGAAGGAACGGUGU | 11 nM | 11.6 nM | 
25 | AACGUCAACGUAAGGAUAUGCAGUAAGAGCGACAGGCAGAAGGUACAUGAGGAUCACCCAUGUUAACAGAACGG | 8.79 nM | 9.6 nM | 
26 | UGUCACUGUUUGGUUCAAUGAAGAAGAAUUCGAGGACCGGUACGGCCGCCACUCGCUAUGCAACAUGAGGAUCACCCAUGUAAAA |  |  | apparent Kd [5]: 15.8 nM; apparent Kd [6]: 15.3 nM
27 | UACAAGCAAGGAUAUACAUGAGGAUCACCCAUGUGGAGAGCCAGCAAAUUCCGGAAAUGUAGAAGGUGCCACAA | 34.4 nM | 32.8 nM | 

Row | Sequence | apparent Kd [3] | apparent Kd [4] | also measured
28 | UUCACAGUGCAAGGAUAUGACAGUUUACAUGAGGAUCACCCAUGUUGGUCCUAUUCAGAAUGAGAUCAGAAGGUGCUAAUAUGU | 18.6 nM | 36.1 nM | 
29 | UACGGUGCAGGAUAUCGAAUUUCAAACAUGAGGAUCACCCAUGUCUAAUAUGGCGACUAACGAGAAGGGCAGGAAG | 16.2 nM | 16 nM | 
30 | AGUCACUUCUAGAAGGCGCGGACUUACUAGCGGCGAGGAUAUAGUAGGAACAUGAGGAUCACCCAUGUCUAUUGGGUACGGCCC | 14.2 nM | 14.9 nM | 
31 | AUACAAUCAGGAUAUACUAGGCGAUAACAGAUUAUGACGUCACAUGAGGAUCACCCAUGUAGAAGGGAUCAGGA | 39.2 nM | 53.1 nM | 
32 | UCCCGACAUGAGGAUCACCCAUGUGGACAGUACACAGGAUAUUAACUCAUUACAAUAGAAUAAGAAGGGUGGUACC |  |  | apparent Kd [1]: 69.1 nM; apparent Kd [2]: 47.1 nM
33 | AAGCCACAUGAGGAUCACCCAUGUAAGGGUACCUGAGGAUAUCCGGCGGGACAGAAAGGAGGAGAAGGCAGAUCCA |  |  | apparent Kd [1]: 50.2 nM; apparent Kd [2]: 33 nM
34 | UAAGCACAUCAGAAGGCGCAUUAGUUGAACUUGCGAGGAUAUGAUCUGUCCUCAUCAACAUGAGGAUCACCCAUGUGUCAGCUC | 37.6 nM | 140 nM | 
35 | CGCAGACUGUUAGGAUAUGAUACUAACAUGAGGAUCACCCAUGUUUACUCAGUGGAUAAGCAGAGUCAGAAGGAACAUUACGCA |  |  | apparent Kd [1]: 12.2 nM; apparent Kd [2]: 9.29 nM
36 | CAUAUCAAUUCAGGAUAUUCUGUUUAAUACAUGAGGAUCACCCAUGUCCUCCAAAGAUUAGCAAGGAAGAAGGGAAGUAAACAG | 82.2 nM | 69 nM | 
37 | AGAUCCCUGGUGAGGAUAUGUGAGACAUUCCCAGGACAGAAGGCACAUGAGGAUCACCCAUGUGUUGGGUAAUU | 6.32 nM | 6.65 nM | 
38 | CAAAACUGAGGAUAUACAAAGAAAUGGAACAUAGUACAGUAACAUGAGGAUCACCCAUGUAGAAGGCAGGACUA | 6.01 nM | 6.6 nM | 
39 | GUCUCUAGGACAGGAUAUCUCCUCAGGGAUGCGAGAGAAGGGUCUAUUGACAUGAGGAUCACCCAUGUGGAUCAUGUCUAUGAU | 378 nM | 352 nM | 
40 | ACGGUUCGAGGAUAUGUCGGUAGUUACAUGAGGAUCACCCAUGUUGUGACAUCGUGGUGGACAGAAGGCGACAUCC | 201 nM | 119 nM | 
41 | UGACUCUCUGUCAGGAUAUAACAAGCUACAGUUUAUUAGAAGGGACAUGAGGAUCACCCAUGUUGAACACCCGA | 7.94 nM | 7.98 nM | 
42 | UUGAAACAUGAGGAUCACCCAUGUCAGGAUAUCUUAACCCACUUACGCGAGUGUAGCCAGAGAAGGGACAGCGG | 12.1 nM | 17.4 nM | 
43 | CCAUUGCAUGGAGGAUAUGAGCAGUAAGUACUCUCAGAAGGCCACGGAGUAAACAAACCAUCUUACAUGAGGAUCACCCAUGUA |  |  | apparent Kd [1]: 13 nM; apparent Kd [2]: 7.69 nM
44 | CCUGUGAUCCACAUGAGGAUCACCCAUGUAUAAGUGAUUGACAGAAGGAGAGCAUGCUUGUGAUUCUAGGAUAUGUUUCUCAUA | 25.2 nM | 25.9 nM | 
45 | AUCUGGAGAGGAUAUUGAUCGGAACACAUGAGGAUCACCCAUGUGAGCCCUCGUGUCCCUCAAGAAGGCUCGGGCG | 5.73 nM | 7.71 nM | 
46 | UAAGAAGAUGAGAAGGGCCAAGUAUGAGCCGGGCGAUACAUGAGGAUCACCCAUGUUUCCUAACGGCAGGAUAUCACUUCCUAU | 5.86 nM | 18.8 nM | 
47 | AAUCGCCUGGGUCGCAUCCUUGCUCCGGAUACCAGUCAAUAGUUGGACCCUUGGCAGCCGUAGACAUGAGGAUCACCCAUGUAUA |  |  | apparent Kd (designed as: OFF switch for theophylline, no ligand): 53.8 nM; apparent Kd (ligand present: theophylline, designed as: OFF switch for theophylline): 109 nM
48 | AUAAUAACAUGAGGAUCACCCAUGUCCUCUUGGCGGCGGCUUAGAAGGUCGACUACUUUUCUUUCGAAGGAUAUAACCUGUUCU | 913 nM | 733 nM | 
49 | CUAAUGGUUGCAGGAUAUCGAAAACCGCACAUGAGGAUCACCCAUGUCGCUAAGCGUGACAUAGUCGAGAAGGGCAUGACAACU | 37.3 nM | 14.8 nM | 
50 | AGGACGUCAGGAUAUUCUAUGUGGCUCUAAUGGCCGACCAUGAAGAAGGGACAUGAGGAUCACCCAUGUGAGCU | 25.7 nM | 50.1 nM | 
51 | CAAUUUCGAAUAGAUACCAGCUGUCAUAAACACAUGAGGAUCACCCAUGUGCUUCUCGUCAGCCCUUGGCAGCUAUAACUAGAGC |  |  | apparent Kd (designed as: ON switch for theophylline, no ligand): 15.8 nM; apparent Kd (ligand present: theophylline, designed as: ON switch for theophylline): 10 nM
52 | CGCUUGUUCAUAGGAUAUGCUAGGUAACUCAUGGUGAGUUGGGGAACAUGAGGAUCACCCAUGUGGCAGAAGGAUGGCGUUAAU | 65 nM | 55.3 nM | 
53 | AGUAGGCAUUCAGGAUAUGGGGAUUUCUCACUGCCACAUGAGGAUCACCCAUGUGGAAGGUACACCCAGAAGGGAAAGUGGUUA |  |  | apparent Kd [1]: 17 nM; apparent Kd [2]: 11.3 nM
54 | UAAAGCUGAAAGAAGGCUCCAUCGCUAGUACUGAGAGGAUAUUUCGUUGUUGACAUGAGGAUCACCCAUGUGGUUCGCCGGGCC |  |  | apparent Kd [1]: 49.4 nM; apparent Kd [2]: 26.8 nM

From the EternaBench riboswitch data
